Assay results reported in ChEMBL document CHEMBL1149105, “3-(4-phenoxyphenyl)pyrazoles: a novel class of sodium channel blockers” (J Med Chem, 2004).
pKi: −log10 of the molar value.

Tests used:
[1] = target: T1, Sodium channel protein type 4 subunit alpha (Homo sapiens, UniProt P35499); test: Affinity for inactive human SkM1 sodium channel expressed in HEK293 cells; assay type: cell-based
Procedure, shortened: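 Whole-cell voltage clamp at room temperature on HEK-293 cells stably expressing hSkM1, recorded 3–4 days after plating. Cells were held at -120 mV. 10–12 conditioning prepulses (3 s, 10 mV steps) were each followed by a 5 ms test pulse to 0 mV at 1/7 s. Boltzmann V1/2 and k were taken without and with drug (final 0.003–10 μM, ≤0.1% DMSO). Ki came from the modified Bean equation. Mean ± SEM, n = 3–4.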
Target sequence in this assay (P35499 whole entry): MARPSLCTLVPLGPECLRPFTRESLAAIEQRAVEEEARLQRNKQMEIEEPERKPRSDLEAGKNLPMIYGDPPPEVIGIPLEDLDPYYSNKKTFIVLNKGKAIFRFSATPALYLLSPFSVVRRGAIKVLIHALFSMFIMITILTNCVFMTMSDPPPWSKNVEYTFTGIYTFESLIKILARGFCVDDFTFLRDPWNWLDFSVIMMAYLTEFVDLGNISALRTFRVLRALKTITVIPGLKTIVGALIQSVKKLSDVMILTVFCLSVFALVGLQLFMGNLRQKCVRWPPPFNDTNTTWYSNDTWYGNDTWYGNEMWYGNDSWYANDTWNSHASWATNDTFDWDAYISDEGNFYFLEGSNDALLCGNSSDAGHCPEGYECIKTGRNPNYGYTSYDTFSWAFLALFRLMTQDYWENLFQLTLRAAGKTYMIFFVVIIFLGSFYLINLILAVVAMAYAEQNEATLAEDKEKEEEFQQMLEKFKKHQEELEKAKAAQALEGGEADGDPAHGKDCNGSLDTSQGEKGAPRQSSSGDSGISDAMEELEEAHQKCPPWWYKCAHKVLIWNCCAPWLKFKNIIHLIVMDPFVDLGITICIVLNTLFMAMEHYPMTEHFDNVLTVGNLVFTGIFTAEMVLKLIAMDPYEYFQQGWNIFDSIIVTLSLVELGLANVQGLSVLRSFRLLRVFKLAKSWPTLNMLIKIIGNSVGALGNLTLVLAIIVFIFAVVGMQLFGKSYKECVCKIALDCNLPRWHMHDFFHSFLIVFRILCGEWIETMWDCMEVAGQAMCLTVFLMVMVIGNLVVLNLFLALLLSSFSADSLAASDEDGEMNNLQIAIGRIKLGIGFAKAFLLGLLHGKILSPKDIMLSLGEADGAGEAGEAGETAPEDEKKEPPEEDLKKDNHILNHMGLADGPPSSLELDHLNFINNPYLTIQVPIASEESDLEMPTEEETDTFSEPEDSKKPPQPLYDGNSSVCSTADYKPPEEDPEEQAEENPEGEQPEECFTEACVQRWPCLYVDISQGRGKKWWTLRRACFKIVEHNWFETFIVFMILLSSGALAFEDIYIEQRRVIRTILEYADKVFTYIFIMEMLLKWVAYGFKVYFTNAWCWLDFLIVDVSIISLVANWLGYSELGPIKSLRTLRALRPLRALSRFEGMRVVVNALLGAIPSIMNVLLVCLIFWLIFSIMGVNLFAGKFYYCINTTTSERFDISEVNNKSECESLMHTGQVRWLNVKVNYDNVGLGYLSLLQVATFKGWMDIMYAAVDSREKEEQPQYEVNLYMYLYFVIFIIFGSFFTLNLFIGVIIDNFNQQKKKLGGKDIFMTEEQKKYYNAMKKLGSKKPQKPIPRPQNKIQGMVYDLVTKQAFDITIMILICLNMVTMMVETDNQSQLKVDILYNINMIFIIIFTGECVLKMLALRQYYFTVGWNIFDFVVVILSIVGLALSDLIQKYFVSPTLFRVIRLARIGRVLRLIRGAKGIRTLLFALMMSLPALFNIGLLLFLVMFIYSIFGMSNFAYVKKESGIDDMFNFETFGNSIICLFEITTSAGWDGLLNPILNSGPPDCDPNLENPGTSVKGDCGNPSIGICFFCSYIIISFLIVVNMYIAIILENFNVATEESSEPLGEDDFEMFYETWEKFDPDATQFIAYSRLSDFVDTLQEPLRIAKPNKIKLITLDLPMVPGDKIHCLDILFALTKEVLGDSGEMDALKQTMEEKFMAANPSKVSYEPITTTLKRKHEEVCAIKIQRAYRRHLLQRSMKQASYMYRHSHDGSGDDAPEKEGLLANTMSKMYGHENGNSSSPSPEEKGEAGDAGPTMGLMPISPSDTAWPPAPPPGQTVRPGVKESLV

[2] = target: T1, Sodium channel protein type 4 subunit alpha; test: Affinity for resting human SkM1 sodium channel expressed in HEK293 cells; assay type: cell-based
Procedure, shortened: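 Tonic block was measured by whole-cell patch clamp on hSkM1-expressing HEK-293 cells at room temperature. Cells were held at -120 mV, where all channels are resting, and depolarized to 0 mV. Peak current was compared between control and 3 μM antagonist applied by flow pipes from DMSO stock. The fractional response gave Kr = FR/(1−FR)·[antag], with slope n = 1. Mean ± SEM, n = 3–4.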
Target sequence in this assay (P35499 whole entry, looked up): as the sequence (P35499 whole entry) above

[3] = target: T1, Sodium channel protein type 4 subunit alpha; test: Relative affinity for inactivated and resting human SkM1 expressed in HEK293 cells; assay type: cell-based
Target sequence in this assay (P35499 whole entry, looked up): as the sequence (P35499 whole entry) above

[4] = target: T1, Sodium channel protein type 4 subunit alpha; conditions: HEK293
Target sequence in this assay (P35499 whole entry, looked up): as the sequence (P35499 whole entry) above

Row | SMILES | pKi [1] | Kr [2] [µM] | Ratio [3] | Kr [4] [µM]
1 | CNC(=O)n1ccc(-c2ccc(Oc3ccc(F)cc3)cc2)n1 | 6.82 | 21 | 140 | 
2 | c1ccc(Oc2ccc(-c3cc[nH]n3)cc2)cc1 | 6.62 | 16 | 67 | 
3 | Fc1ccc(Oc2ccc(-c3cc[nH]n3)cc2)cc1 | 6.70 | 17 | 85 | 
4 | Cn1ccc(-c2ccc(Oc3ccc(F)cc3)cc2)n1 | 6.16 | 21 | 30 | 
5 | CN(C)C(=O)n1ccc(-c2ccc(Oc3ccc(F)cc3)cc2)n1 | 6.47 | 26 | 76 | 
6 | NC(=O)N/N=C/c1ccc(Oc2ccc(F)cc2)cc1 | 6.74 | 27 | 150 | 
7 | NC(=O)n1ccc(-c2ccc(Oc3ccccc3)cc2)n1 | 7.46 | 5 | 143 | 
8 | O=C1NC(=O)C(c2ccccc2)(c2ccccc2)N1 [PHENYTOIN] | 4.62 | 620 | 26 | 
9 | COc1ccc(-c2cc[nH]n2)cc1 | 4.09 | 710 | 9 | 

The remaining lines, values ahead:

Row | pKi [1] | Kr [2] [µM] | Ratio [3] | Kr [4] [µM] | SMILES
10 | 7.60 | 10 | 400 |  | NC(=O)n1ccc(-c2ccc(Oc3ccc(F)cc3F)cc2)n1
11 | 4.77 | 1440 | 85 |  | Nc1nnc(-c2cccc(Cl)c2Cl)c(N)n1 [LAMOTRIGINE]
12 | 4.28 |  | 14 | 720 | NC(=O)N1c2ccccc2C=Cc2ccccc21 [CARBAMAZEPINE]
13 | 4.21 | 1110 | 18 |  | c1ccc(-c2cc[nH]n2)cc1
14 | 7.51 | 7 | 226 |  | NC(=O)n1ccc(-c2ccc(Oc3ccc([N+](=O)[O-])cc3)cc2)n1
15 | 7.51 | 6 | 194 |  | NC(=O)n1ccc(-c2ccc(Oc3ccc(F)cc3)cc2)n1
